According to publication PMC2889702 (ACS chemical neuroscience, 2010):
“Also recorded” adds a separate entry of the source. Each block holds one molecule with its values, some of them ahead of it.

What was measured:
Format in all cases: cell-based
rat mGluR1 = rat mGluR1 (Rattus norvegicus, UniProt P23385)
How it was run: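 Rat mGluR1 stably expressed in BHK cells. Test compound run as a full 1:3 serial-dilution concentration–response, top final concentration 30 μM. Cells preincubated ~2.5 min with compound, then given an EC20 glutamate concentration, then EC80 glutamate 2 min later. Antagonism taken as blockade of the EC80 response. Data normalized to percent maximal glutamate response.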

human mGluR4 [1] = target: T1, human mGluR4 (Homo sapiens, UniProt Q14833); assay: calcium mobilization potency assay; conditions: for fold increase in potency against hmGluR4: compared to PHCCC / (−)-PHCCC
T1 sequence (Q14833 33-912): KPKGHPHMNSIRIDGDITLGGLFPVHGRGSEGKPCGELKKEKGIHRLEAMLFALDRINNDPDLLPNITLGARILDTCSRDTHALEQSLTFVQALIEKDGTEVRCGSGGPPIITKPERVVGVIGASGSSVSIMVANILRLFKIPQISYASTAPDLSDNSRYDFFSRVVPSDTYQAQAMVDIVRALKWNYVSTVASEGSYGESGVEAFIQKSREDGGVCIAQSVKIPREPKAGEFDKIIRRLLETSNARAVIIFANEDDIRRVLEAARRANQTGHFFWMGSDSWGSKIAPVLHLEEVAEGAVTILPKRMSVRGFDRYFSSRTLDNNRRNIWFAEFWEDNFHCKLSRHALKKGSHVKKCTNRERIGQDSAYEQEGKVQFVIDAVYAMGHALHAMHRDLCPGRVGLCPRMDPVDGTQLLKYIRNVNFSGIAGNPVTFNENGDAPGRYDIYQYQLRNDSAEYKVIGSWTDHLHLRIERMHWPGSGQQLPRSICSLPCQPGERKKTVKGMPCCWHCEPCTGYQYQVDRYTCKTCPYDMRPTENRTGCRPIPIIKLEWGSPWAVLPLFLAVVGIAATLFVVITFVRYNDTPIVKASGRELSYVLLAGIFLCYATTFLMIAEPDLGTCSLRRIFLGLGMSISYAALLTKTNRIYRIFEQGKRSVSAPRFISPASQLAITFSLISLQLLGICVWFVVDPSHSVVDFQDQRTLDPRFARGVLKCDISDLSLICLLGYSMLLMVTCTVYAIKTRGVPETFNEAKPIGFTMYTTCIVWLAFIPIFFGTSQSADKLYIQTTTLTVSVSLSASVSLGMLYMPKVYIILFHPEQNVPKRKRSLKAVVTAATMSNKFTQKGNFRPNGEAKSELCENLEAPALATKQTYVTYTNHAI

human mGluR4 [2] = target: T1, human mGluR4; conditions: compared to (−)-PHCCC
other mGluR subtypes = assay: selectivity against all of the mGluR subtypes; conditions: 10 μM compound
How it was run: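 Rat mGluR2, -3, -7, -8 and human mGluR6 were stably expressed in HEK cells coexpressing GIRK1/2. Rat mGluR5 was in HEK cells and rat mGluR1 in BHK cells. Cells received 10 μM final test compound or vehicle, then a full agonist concentration-response (glutamate; L-AP4 for mGluR7). mGluR1 instead: 1:3 compound series to 30 μM top final, EC20 then EC80 glutamate, blockade of EC80 response. Normalized to % Glu Max, triplicate.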

Sequence of rat mGluR1 (P23385 19-1199): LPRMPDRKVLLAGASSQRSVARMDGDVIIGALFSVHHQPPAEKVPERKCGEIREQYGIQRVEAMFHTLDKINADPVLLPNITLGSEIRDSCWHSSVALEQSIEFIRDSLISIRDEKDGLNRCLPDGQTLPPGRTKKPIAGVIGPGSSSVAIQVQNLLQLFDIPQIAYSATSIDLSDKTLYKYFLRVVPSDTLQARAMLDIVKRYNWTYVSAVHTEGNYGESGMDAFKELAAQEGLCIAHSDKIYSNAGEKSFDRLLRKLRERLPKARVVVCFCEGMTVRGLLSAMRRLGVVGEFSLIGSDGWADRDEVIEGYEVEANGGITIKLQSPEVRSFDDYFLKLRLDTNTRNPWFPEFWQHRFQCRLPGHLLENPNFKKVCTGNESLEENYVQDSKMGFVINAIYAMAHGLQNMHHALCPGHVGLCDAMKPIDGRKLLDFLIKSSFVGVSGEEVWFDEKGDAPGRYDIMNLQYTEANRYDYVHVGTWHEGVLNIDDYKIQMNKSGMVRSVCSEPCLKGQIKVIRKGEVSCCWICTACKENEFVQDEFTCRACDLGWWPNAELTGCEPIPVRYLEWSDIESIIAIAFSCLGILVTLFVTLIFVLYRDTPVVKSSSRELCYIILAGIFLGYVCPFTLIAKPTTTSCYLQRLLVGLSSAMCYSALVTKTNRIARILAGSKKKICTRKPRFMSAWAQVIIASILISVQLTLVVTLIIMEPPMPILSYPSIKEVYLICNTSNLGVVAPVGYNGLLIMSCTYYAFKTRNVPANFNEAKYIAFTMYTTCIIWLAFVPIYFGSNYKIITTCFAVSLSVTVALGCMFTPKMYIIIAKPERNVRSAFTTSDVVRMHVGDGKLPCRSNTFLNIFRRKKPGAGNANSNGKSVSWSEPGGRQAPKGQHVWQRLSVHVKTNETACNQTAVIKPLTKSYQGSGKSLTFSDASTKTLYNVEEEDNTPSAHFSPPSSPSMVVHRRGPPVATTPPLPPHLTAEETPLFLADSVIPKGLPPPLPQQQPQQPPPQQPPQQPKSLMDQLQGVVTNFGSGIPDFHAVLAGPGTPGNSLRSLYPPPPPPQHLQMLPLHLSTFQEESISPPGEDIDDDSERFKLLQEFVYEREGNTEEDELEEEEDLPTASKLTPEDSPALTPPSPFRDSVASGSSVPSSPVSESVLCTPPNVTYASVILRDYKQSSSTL

% Glu Max (mGluR1) (rat mGluR1; rat mGluR1, normalized to percent maximal glutamate response): 23% | IC50 (rat mGluR1; read-out: mGluR1 IC50): 2100 nM
Structure (SMILES): O=C(Nc1ccccc1)C12CC1/C(=N\O)c1ccccc1O2 (racemic) [(±)-PHCCC, PHCCC]

EC50 (human mGluR4 [1]): 870 nM | mGluR1 activity (rat mGluR1; result in words, NAM=negative allosteric modulator): devoid of any mGluR1 activity
Structure (SMILES): O=C(Nc1ccccn1)C12CC1/C(=N\O)c1ccccc1O2 (stereo not shown) [Compound 5i, (E)-7-(Hydroxyimino)-N-(pyridin-2-yl)-1,1a,7,7a-tetrahydrocyclopropa[b]chromene-1a-carboxamide]

fold enhancement in efficacy (human mGluR4 [2]): 2 fold | agonist activity of compound added alone at higher concentrations (human mGluR4 [1]; >30 μM compound alone, data not shown): some intrinsic agonist activity | fold increase in potency against hmGluR4 (human mGluR4 [1]; listed as 10c): > 4 fold | fold increase in potency against hmGluR4 (human mGluR4 [1]; listed as (-)-10c): 4 fold
Structure (SMILES): O=C(Nc1ccccn1)C12CC1/C(=N\O)c1ccccc1O2 (single isomer, unassigned; (-)) [(−)-10c]
agonist activity of compound added alone (human mGluR4 [1]; 30 μM compound alone, before glutamate addition, calcium mobilization): do not exhibit agonist activity; also recorded: only act in the presence of glutamate | activity against the other mGluR subtypes tested (other mGluR subtypes): devoid of activity
